Source: ChEMBL document CHEMBL1155261, “Synthesis and biological evaluation of SANT-2 and analogues as inhibitors of the hedgehog signaling pathway” (Bioorg Med Chem, 2009)

How the values were obtained:
[1] = target: Sonic hedgehog protein (Mus musculus) (UniProt Q62226); assay: Ratio of compound IC50 to cyclopamine IC50 for inhibition of SHH in mouse Shh-Light2 cells; assay type: functional, cell-based; conditions: Shh Light II
[2] = system: Oryzias latipes; assay: Teratogenic activity in Oryzias latipes embryo assessed as induction of cyclopia phenotype at 12.5 uM; assay type: organism-based; conditions: in vivo
In short: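 Medaka (CAB strain) fertilized eggs, collected within 1–2 h post fertilization, exposed from 4–5 hpf to 5 days post fertilisation at 26 °C in tap water (pH 8–8.2) with 0.1% methylene blue; compounds added from ethanol stocks, final 1% ethanol, controls 1% ethanol. Tested range 0.01–100 µM. Embryos visually scored for cyclopia (reduced eye distance).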

[3] = system: Oryzias latipes; assay: Teratogenic activity in Oryzias latipes CAB embryo assessed as induction of cyclopia phenotype at 0.01 to 100 uM; assay type: organism-based; conditions: in vivo
In short: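 CAB-strain medaka kept at 26 °C on a 14:10 h light/dark cycle. Fertilized eggs exposed from 4–5 hpf to 5 days post fertilisation at 26 °C in tap water (pH 8–8.2) with 0.1% methylene blue. Compounds added from ethanol stocks at 1% final solvent; controls received 1% ethanol. Embryos inspected visually for cyclopia (reduced eye distance).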

Q: Which Ratio IC50 [1] does the source give for CN(C)c1ccc(C(=O)Nc2ccc(Cl)c(-c3nc4ccccc4[nH]3)c2)cc1 here?
A: 6.9

Q: How did the Ratio IC50 [1] turn out when COc1ccc(C(=O)Nc2ccc(Cl)c(-c3nc4ccccc4[nH]3)c2)cc1 was run?
A: 11

Q: How did the Ratio IC50 [1] turn out when O=C(Nc1ccc(Cl)c(-c2nc3ccccc3[nH]2)c1)c1ccc(Cl)cc1 was run?
A: 5.9

Q: Which Ratio IC50 [1] does the source give for CCOc1cc(C(=O)Nc2cccc(-c3nc4ccccc4[nH]3)c2)cc(OCC)c1OCC here?
A: 1

Q: COc1ccccc1C(=O)Nc1ccc(Cl)c(-c2nc3ccccc3[nH]2)c1 was tested. Which Ratio IC50 [1] did it give?
A: 1.5

Q: Which Ratio IC50 [1] does the source give for O=C(Nc1ccc(Cl)c(-c2nc3ccccc3[nH]2)c1)c1ccc(F)cc1 here?
A: 5.2

Q: Which Ratio IC50 [1] does the source give for CC1=C2C[C@H]3[C@@H](CC=C4C[C@@H](O)CC[C@@]43C)[C@@H]2CC[C@]12O[C@@H]1C[C@H](C)CN[C@H]1[C@H]2C [CYCLOPAMINE] here?
A: 11

Q: And the Activity [2]?
A: Toxic

Q: What about the Activity [3] of the same molecule?
A: Non-toxic

Q: Which Ratio IC50 [1] does the source give for N#Cc1ccc(C(=O)Nc2ccc(Cl)c(-c3nc4ccccc4[nH]3)c2)cc1 here?
A: 7.1

Q: With CCOc1cc(C(=O)Nc2ccc(Cl)c(-c3nc4ccccc4[nH]3)c2)cc(OCC)c1OCC as the molecule, how does the Activity [3] read?
A: Non-toxic

Q: COc1cc(C(=O)Nc2ccc(Cl)c(-c3nc4ccccc4[nH]3)c2)cc(OC)c1OC was tested. Which Activity [3] did it give?
A: Non-toxic

Q: With O=C(Nc1ccc(Cl)c(-c2nc3ccccc3[nH]2)c1)c1cccc(C(F)(F)F)c1 as the molecule, how does the Ratio IC50 [1] read?
A: 11

Q: What about the Activity [3] of the same molecule?
A: Non-toxic

Q: How did the Ratio IC50 [1] turn out when O=C(Nc1ccc(Cl)c(-c2nc3ccccc3[nH]2)c1)c1ccccc1 was run?
A: 8
